Measurements published in ChEMBL document CHEMBL1149450, “Synthesis and cytotoxic evaluation of new derivatives of the marine alkaloid variolin B” (2006).

Key:
Format in all cases: functional
SK-MEL-28 = experiment: Inhibition of growth against MEL28 cells after 72 hrs exposure; settings: Homo sapiens, SK-MEL-28, 72 h
In short: (§1)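 Human tumour cells seeded at 5 × 10^3 per well in RPMI and allowed to attach for 18 h in drug-free medium. Compounds added in DMSO:H2O (3:7) for 72 h of continuous exposure. Cells fixed with cold TCA (60 min, 4 °C), stained with 0.4% SRB in 1% acetic acid (10 min, RT), and bound dye solubilised in Tris. OD read at 490 nm. GI50 calculated from 100 × [(T − T0)/(C − T0)] = 50, using control, test and time-zero ODs.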

A549 = experiment: Inhibition of growth against A549 cells after 72 hrs exposure; settings: Homo sapiens, A549, 72 h; in short: as §1
K562 = experiment: Inhibition of growth against K562 cells after 72 hrs exposure; settings: Homo sapiens, K562, 72 h; in short: as §1
PANC-1 = experiment: Inhibition of growth against PANC1 cells after 72 hrs exposure; settings: Homo sapiens, PANC-1, 72 h; in short: as §1
HT-29 = experiment: Inhibition of growth against HT29 cells after 72 hrs exposure; settings: Homo sapiens, HT-29, 72 h; in short: as §1
LoVo [1] = experiment: Inhibition of growth against LoVo cells after 72 hrs exposure; settings: Homo sapiens; in short: as §1
LoVo [2] = experiment: Inhibition of growth against LoVo-Dox cells after 72 hrs exposure; settings: Homo sapiens; in short: as §1
HeLa [3] = experiment: Inhibition of growth against HeLa cells after 72 hrs exposure; settings: Homo sapiens; in short: as §1
HeLa [4] = experiment: Inhibition of growth against HeLa-Apl cells after 72 hrs exposure; settings: Homo sapiens; in short: as §1
DU-145 = experiment: Inhibition of growth against DU145 cells after 72 hrs exposure; settings: Homo sapiens, DU-145, 72 h; in short: as §1
LNCaP = experiment: Inhibition of growth against LnCAP cells after 72 hrs exposure; settings: Homo sapiens; in short: as §1
IGROV-1 [5] = experiment: Inhibition of growth against IGROV cells after 72 hrs exposure; settings: Homo sapiens, IGROV-1, 72 h; in short: as §1
SK-BR-3 = experiment: Inhibition of growth against SKBR3 cells after 72 hrs exposure; settings: Homo sapiens, SK-BR-3, 72 h; in short: as §1
IGROV-1 [6] = experiment: Inhibition of growth against IGROV-ET cells after 72 hrs exposure; settings: Homo sapiens, IGROV-1, 72 h; in short: as §1
HMEC = experiment: Inhibition of growth against HMEC1 cells after 72 hrs exposure; settings: Homo sapiens; in short: as §1
SK-OV-3 = experiment: Inhibition of growth against SKOV3 cells after 72 hrs exposure; settings: Homo sapiens, SK-OV-3, 72 h; in short: as §1

SMILES	GI50 (SK-MEL-28) [µM]	GI50 (A549) [µM]	GI50 (K562) [µM]	GI50 (PANC-1) [µM]	GI50 (HT-29) [µM]	GI50 (LoVo [1]) [µM]	GI50 (LoVo [2]) [µM]	GI50 (HeLa [3]) [µM]	GI50 (HeLa [4]) [µM]	GI50 (DU-145) [µM]	GI50 (LNCaP) [µM]	GI50 (SK-BR-3) [µM]	GI50 (SK-OV-3) [µM]	GI50 (IGROV-1 [5]) [µM]	GI50 (IGROV-1 [6]) [µM]	GI50 (HMEC) [µM]
COc1ccnc2c1c(-c1ccnc(N)n1)c1cc(-c3ccnc(N)n3)nc(NCc3ccccc3)n12	21	21	21	19.9	21	21	21	3.03	3.68	21	18.6	8.24	–	21	21	–
Nc1nccc(-c2c3c(O)ccnc3n3c(N)nccc23)n1 [VARIOLIN B]	1.2	0.98	1.55	1.68	2.85	0.8	1.02	–	–	0.89	0.05	0.85	1.21	1.14	1.28	0.27
CN(C)Cc1cnc2c(c1O)c(-c1ccnc(N)n1)c1cc(-c3ccnc(N)n3)nc(NCc3ccccc3)n12	4.12	18.7	4.78	17.7	18.7	13.6	3.05	4.52	3.88	4.74	9.13	2.79	–	4.03	3.56	–
Nc1nccc(-c2cc3cc4c(O)ccnc4n3c(N)n2)n1 [7-ISOVARIOLIN B]	3.41	34.1	9.24	21.8	34.1	34.1	34.1	6.14	8.86	34.1	5.28	31.9	–	27.9	31.9	–
Nc1nccc(-c2cc3c(-c4ccnc(N)n4)c4c(O)ccnc4n3c(N)n2)n1	26.9	26.9	26.9	26.9	26.9	26.9	26.9	26.9	26.9	26.9	26.9	14.8	–	26.9	26.9	–

Now from value to compound, other results behind:

GI50 (SK-MEL-28) [µM]	GI50 (A549) [µM]	GI50 (K562) [µM]	GI50 (PANC-1) [µM]	GI50 (HT-29) [µM]	GI50 (LoVo [1]) [µM]	GI50 (LoVo [2]) [µM]	GI50 (HeLa [3]) [µM]	GI50 (HeLa [4]) [µM]	GI50 (DU-145) [µM]	GI50 (LNCaP) [µM]	GI50 (SK-BR-3) [µM]	GI50 (SK-OV-3) [µM]	SMILES	GI50 (IGROV-1 [5]) [µM]	GI50 (IGROV-1 [6]) [µM]	GI50 (HMEC) [µM]
21.7	21.7	21.7	21.7	21.7	21.7	21.7	–	–	21.7	21.7	21.7	21.7	Nc1nccc(-c2cc3c(-c4ccnc(N)n4)c4c(O)ccnc4n3c(NCc3ccccc3)n2)n1	21.7	9.9	21.7
25.2	25.2	25.2	25.2	25.2	14.4	11	–	–	25.2	16	25.2	25.2	COc1ccnc2c1cc1cc(-c3ccnc(N)n3)nc(NCc3ccccc3)n12	15.1	25.2	15
4.42	3.38	3.36	3.97	3.44	3.62	3.46	–	–	2.38	2.37	2.13	0.72	COc1ccnc2c1c(-c1ccnc(N)n1)c1cc(C(=O)NCCN(C)C)nc(NCc3ccccc3)n12	2.8	2.05	0.46
24.4	14.1	26.1	26.1	25.1	8.74	6.76	–	–	26.1	12.9	13.1	19	Nc1nccc(-c2cc3cc4c(O)ccnc4n3c(NCc3ccccc3)n2)n1	4.46	12.9	6.31
